The results in this text go back to ChEMBL document CHEMBL4339193, “Phenotypic Screening-Based Identification of 3,4-Disubstituted Piperidine Derivatives as Macrophage M2 Polarization Modulators: An Opportunity for Treating Multiple Sclerosis” (J Med Chem, 2019).

Series [1] has as its system Mus musculus. In words: Antiinflammatory activity in C57BL/6J mouse model of MOG (35 to 55 residues)/pertussis toxin/complete Freund's adjuvant-induced experimental allergic encephalomyelitis assessed as effect on dendritic cell population in draining lymph nodes by measuring change in CD11c level at 200 mg/kg, ig administered daily starting from 7 days post-immunization measured after 13 to 19 days post-immunization by flow cytometry analysis. The class given is functional, organism-based. An outline of the steps: (§1)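 MOG35-55/CFA EAE mice were dosed daily in saline from day 7 and sampled between days 13 and 19. Spleens and dLNs were mechanically dissociated to single cells. CNS cells came from collagenase IV digestion and a 70%/30% Percoll gradient. Cells were surface-stained with fluorochrome antibodies, including CD4, CD11b, CD11c and MHC-II, and analysed by flow cytometry.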

For series [2], the system named is Mus musculus. In words: Antiinflammatory activity in C57BL/6J mouse model of MOG (35 to 55 residues)/pertussis toxin/complete Freund's adjuvant-induced experimental allergic encephalomyelitis assessed as effect on dendritic cell population in spleen by measuring change in CD11c level at 200 mg/kg, ig administered daily starting from 7 days post-immunization measured after 13 to 19 days post-immunization by flow cytometry analysis. The class given is functional, organism-based. An outline of the steps:
as §1
A general note: A flow cytometer gives signals particle by particle.

Series [3] deals with Mus musculus. The experiment in a line: Induction of M2 polarization in C57BL/6J mouse model of MOG (35 to 55 residues)/pertussis toxin/complete Freund's adjuvant-induced experimental allergic encephalomyelitis assessed as CD206 level in CNS at 200 mg/kg, ig administered daily starting from 7 days post-immunization measured after 13 to 19 days post-immunization by flow cytometry analysis (reference value: 7.8%). In kind it is functional. The method, boiled down:
(§2)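 MOG35-55/CFA EAE mice were dosed daily in saline from day 7 and sampled between days 13 and 19. Cells came from spleen and dLN by mechanical dissociation and from CNS by collagenase IV/Percoll. They were stained for F4/80 with CD206 (M2) or CD86 (M1), and each was read by flow cytometry as a percentage of total F4/80+ macrophages.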

Series [4] concerns Mus musculus. In words: Induction of M2 polarization in C57BL/6J mouse model of MOG (35 to 55 residues)/pertussis toxin/complete Freund's adjuvant-induced experimental allergic encephalomyelitis assessed as CD206 level in draining lymph nodes at 200 mg/kg, ig administered daily starting from 7 days post-immunization measured after 13 to 19 days post-immunization by flow cytometry analysis (reference value: 6.5%). The class given is functional. The method, boiled down:
as §2

The test system of series [5] is Mus musculus. In words: Antiinflammatory activity in C57BL/6J mouse model of MOG (35 to 55 residues)/pertussis toxin/complete Freund's adjuvant-induced experimental allergic encephalomyelitis assessed as reduction in infiltration in spinal cord at 200 mg/kg, ig administered daily starting from 7 days post-immunization measured after 14 days post-immunization by H and E staining based microscopic analysis. The class given is functional, organism-based. The method, boiled down:
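EAE mice dosed daily in saline from day 7 were perfused with PBS and fixed in 4% PFA on day 14; spinal cords were taken. For LFB, frozen OCT sections sat 3 h in 0.1% Luxol Fast Blue at 56-60°C, were differentiated in 0.05% lithium carbonate for 10-12 s, cleared in 70% ethanol, dehydrated and mounted. For H&E, paraffin sections were stained to assess inflammation.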

Series [6] deals with BMDM. The experiment in a line: Inhibition of LPS-induced M1 polarization in C57BL/6J mouse BMDM cells assessed as down regulation of CD86 expression at 300 nM measured after 24 hrs by FACS analysis. In kind it is functional, cell-based. An outline of the steps:
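BMDMs pretreated with 50 ng/ml LPS for 24 h, then given compound (300 nM, or a range of concentrations) for 24 h. Stained for F4/80 and CD86; % CD86+F4/80+ cells read by flow cytometry. Mean ± SEM, at least three independent experiments.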

Series [7] concerns BMDM. In words: Inhibition of LPS-induced M1 polarization in C57BL/6J mouse BMDM cells assessed as down regulation of Inos mRNA expression at 300 nM measured after 24 hrs by qRT-PCR analysis. In kind it is functional, cell-based. An outline of the steps: (§3)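 BMDMs pre-incubated 24 h with 50 ng/ml LPS to induce M1, then treated 24 h with 300 nM compound. Total RNA extracted with Trizol; Mcp1, Inos and Cd86 mRNA measured by qRT-PCR. Mean ± SEM.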
Background: In qPCR the cycle at which signal appears reflects the starting amount.

In series [8] the test system is BMDM. In words: Modulation of M2 polarization in C57BL/6J mouse BMDM cells assessed as up regulation of Fizz1 mRNA expression at 300 nM measured after 24 hrs by qRT-PCR analysis. The class given is functional, cell-based. An outline of the steps:
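BMDMs treated 24 h with 300 nM compound at 37 °C, 5% CO2. Trizol RNA extraction, then qRT-PCR for Arg1, Mrc1 and Fizz1 mRNA. Mean ± SEM.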

In series [9] the test system is BMDM. The experiment in a line: Inhibition of LPS-induced M1 polarization in C57BL/6J mouse BMDM cells assessed as down regulation of Mcp1 mRNA expression at 300 nM measured after 24 hrs by qRT-PCR analysis. The class given is functional, cell-based. An outline of the steps: as §3
Series [10] deals with BMDM. In words: Modulation of M2 polarization in C57BL/6J mouse BMDM cells assessed as up regulation of CD206 expression measured after 24 hrs by FACS analysis. In kind it is functional, cell-based. The method, boiled down: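 BMDMs exposed to compound (300 nM, or a range of concentrations) for 24 h. Stained for F4/80 and CD206; % CD206+F4/80+ cells read by flow cytometry. Mean ± SEM, at least three independent experiments.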

The subject of series [11] is RAW264.7. In words: Inhibition of M1 polarization in mouse RAW264.7 cells assessed as down regulation of IL1R2 mRNA expression at 300 nM measured after 24 hrs by qRT-PCR analysis. In kind it is functional, cell-based.
Series [12] deals with RAW264.7. The experiment in a line: Inhibition of M1 polarization in mouse RAW264.7 cells assessed as down regulation of TNFRSF10C mRNA expression at 300 nM measured after 24 hrs by qRT-PCR analysis. The class given is functional, cell-based.
The test system of series [13] is RAW264.7. In words: Inhibition of M1 polarization in mouse RAW264.7 cells assessed as down regulation of CD80 mRNA expression at 300 nM measured after 24 hrs by qRT-PCR analysis. The class given is functional, cell-based.
The test system of series [14] is RAW264.7. The experiment in a line: Modulation of M2 polarization in mouse RAW264.7 cells assessed as up regulation of MRC1 mRNA expression at 300 nM measured after 24 hrs by qRT-PCR analysis. The class given is functional, cell-based.
Series [15] deals with RAW264.7. The experiment in a line: Modulation of M2 polarization in mouse RAW264.7 cells assessed as up regulation of IL13 mRNA expression at 300 nM measured after 24 hrs by qRT-PCR analysis. In kind it is functional, cell-based.
For series [16], the system named is RAW264.7. The experiment in a line: Modulation of M2 polarization in mouse RAW264.7 cells assessed as up regulation of CD163 mRNA expression at 300 nM measured after 24 hrs by qRT-PCR analysis. In kind it is functional, cell-based.
In series [17] the test system is RAW264.7. The experiment in a line: Modulation of M2 polarization in mouse RAW264.7 cells assessed as up regulation of PPARGC1A mRNA expression at 300 nM measured after 24 hrs by qRT-PCR analysis. The class given is functional, cell-based.
Series [18] deals with RAW264.7. In words: Modulation of M2 polarization in mouse RAW264.7 cells assessed as up regulation of CCR7 mRNA expression at 300 nM measured after 24 hrs by qRT-PCR analysis. In kind it is functional, cell-based.
Series [19] is described as follows: Ratio of AUC (0 to t) to AUC (0 to infinity) in Sprague-Dawley rat at 50 mg/kg, po administered as single dose via gavage. The class given is ADME, organism-based. As to conditions: in vivo.

Activity calls are given as the source filed them. No cut-off for these calls is given here.

For the compound `Cl.Cn1ncc(Cl)c1-c1ccc(C(=O)N[C@@H]2CNCC[C@H]2c2cccc(F)c2)cc1`, the outcome in [1] and in series [2] was inactive. The Activity in series [3] was 12.7%; in [4], 10.1%; in series [10], “Dose-dependent effect”. For the same compound, the outcome in series [5], in [8], in [14], in series [15], in [16] and in series [17] was Active. In series [18], the outcome was Active. Further, the inhibition entry in series [6], in [7], in series [9], in series [11], in series [12] and in series [13] was “Active” in each case. Further, the “Ratio AUC” value in series [19] is 98.425%.
